Measured values taken from the EternaBench riboswitch data.

Tested on: MS2 coat protein
Test: apparent Kd, MS2 coat protein; higher = weaker binding; RNA-MaP array; FMN 200 µM where present
In short: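 Apparent Kd: the median of filtered binding-curve fits from single clusters. Designs were transcribed on Illumina sequencing-chip clusters by stalled E. coli RNA polymerase and titrated with SNAP-549-labelled MS2 coat protein from 0.7 or 1.5 nM, doubling to 3 µM, in 100 mM Tris-HCl pH 7.5, 80 mM KCl, 4 mM MgCl2, BSA, DTT, yeast tRNA and Tween-20. Each series ran without and then with constant ligand, and green signal was normalised to red-channel RNA signal and control-cluster median Fmax.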

[1] = designed as: OFF switch for flavin mononucleotide, no ligand
[2] = ligand present: flavin mononucleotide, designed as: OFF switch for flavin mononucleotide
[3] = designed as: ON switch for flavin mononucleotide, no ligand
[4] = ligand present: flavin mononucleotide, designed as: ON switch for flavin mononucleotide

Row | Sequence | apparent Kd [1] [nM] | apparent Kd [2] [nM] | apparent Kd [3] [nM] | apparent Kd [4] [nM]
1 | ACGGCAGUCGAAGGAUAUGGUUACAUGAGGAUCACCCAUGUCUAGGGUCUAAUUAGGUAUAAUUACCAGAAGGUCGAAGGCCUA | 90.5 | 123 |  | 
2 | CGAGGACAUGAGGAUCACCCAUGUAGCUACAAAACGCAGCGACAGGAUAUCCUCUGGUUCCCAUAGGAGAAGGGUCAAACCUUG |  |  | 29.4 | 47.3
3 | GUAGCAUGCCAAGGAUAUUCAUAUAGUAGGCAAACAUGAGGAUCACCCAUGUAAUGAGAGCACUGGGAGAAGGUGGGAUGCUAC |  |  | 28.6 | 21.4
4 | UACGGGUCAGGAUAUGCGAGAGAGUGGGAAAUAGGAAGGUAGCAGAAGGGACAUGAGGAUCACCCAUGUGAGGC | 24.3 | 29.5 |  | 
5 | AGAAUGAUGUCAGGAUAUGACGCUGAGAGCACGUCAGAAGGGACAUGAGGAUCACCCAUGUCGGGCUAAUGAAGCUAUGGCACU | 8.86 | 11.7 |  | 
6 | UGUCAUAAAUAGAAGGGUAGUUGGGUUUUACAUGAGGAUCACCCAUGUAUUAUAGGAUAUGUGUAAAGUUAUUAUUAAAGUAAA | 39.2 | 34.5 |  | 
7 | UACCUGAGGCAAAGCUUUAGGUAUACAUGAGGAUCACCCAUGUAGGAUAUGGUAGGCUUUGCUUACCAGAAGGACAUGUUAAUA | 17.3 | 56.3 |  | 
8 | AUCUCAGGACGAGGAUAUCAAUACAUGAGGAUCACCCAUGUAUGACUACUGUGAUCCUUUAAGGCUGAGAAGGCGUCCCAAAUG | 20.2 | 60.8 |  | 
9 | GGAGCCGGCACCGAGGAUAUUCAUAUUAAAACAUGAGGAUCACCCAUGUGGGCCAGAAGGCCUUGGGAGAAGGCGGAUCGGCUCG |  |  | 305 | 30
10 | GCCGCCCGAUCUGGCUUUUGGGCUAGAAGGGCAUAUGUGGUUCAGGACAUGAGGAUCACCCAUGUGCAGGAUAUAGCCCACCGC | 25.1 | 53 |  | 
11 | AAACACGAUCGAGGAUAUCAUGCUUACGUCCCGGAUCCAUAAACAUGAGGAUCACCCAUGUGAUAUGAGAAGGCGAUAGUCAUA | 19.5 | 26.9 |  | 
12 | UAAACAUGAGGAUCACCCAUGUAAAGAUCGGUAGUAGAGAGUGAGGAUAUACUAAAUUUAAUGGAGUAGAAGGCACUGGGUUCU |  |  | 44.8 | 30.9
13 | UAUUUACAUGAGGAUCACCCAUGUUAGGAUAUGUUUCUAUCGUCGAAAGAUGAUAUUUGCAGAAGGGACUUUAU | 27.6 | 25.1 |  | 
14 | GGUCCAUUAUGAGGAUAUGGCACCUUAUUGGUGCCAGAAGGCAUGUCUAUAGACAUGAGGAUCACCCAUGUAUUAAUUUGGACC |  |  | 360 | 41.4
15 | AUCCUGCGAGGAUAUACAUAGUUUUUUUCGUUUUGACUCGAACAUGAGGAUCACCCAUGUAGAAGGUGCUUCAC | 59.5 | 56 |  | 
16 | CGCUAGUCAGGAUAUACGAACAUGUCAAAAGACGUGAAGGGACAUGAGGAUCACCCAUGUAGAAGGGACUAGCC | 32.8 | 115 |  | 
17 | UCAUUUAUUACAGGAUAUAUUAGUAUACAGUUGUUUGGUUAUUACAUAUUAAUAGAAGGGUAGAACAUGAGGAUCACCCAUGUA |  |  | 234 | 119
18 | ACGUAUCGUGUAGGAUAUGACACAGGAAACUGGUCAGAAGGACAUGAGGAUCACCCAUGUAGAGUAUGUUAGGAUGACGUAUGC | 43 | 261 |  | 
19 | UGUCGGAGCAGAGGAUAUACAUGAGGAUCACCCAUGUAAAUGAAAGAUAAGCUGGAAACAGCAAUGUAGAAGGCUGCUCCGACA | 18.4 | 88 |  | 
20 | CCUCCGUAUUAGGAUAUCGUCCCGGAAACGGGACGAGAAGGAAUAACAUGAGGAUCACCCAUGUUAACGUGAUG | 18.8 | 46.7 |  | 
21 | CAAUGCCUGUCGAUGCUCGACAUGAGGAUCACCCAUGUAUAGCAGGAUAUGCAGAACUGACUCGUGCAGAAGGGCUAUACCUAA | 25.8 | 61.1 |  | 
22 | GGUUGUCAUAGUCAUCCUUUACGUACAUGAGGAUCACCCAUGUAGGAUAUGCUACUCAAAGAGUAGCAGAAGGGCGUGUGUCUU | 23.1 | 25.5 |  | 
23 | AUAAUUUUAUAUUUAUUUUUAUUCAGAAGGCAUAACAUGAGGAUCACCCAUGUAAAUUAAUGUUAUGAGGAUAUGAUUUGGUUA | 26.2 | 123 |  | 
24 | UGGUACAUGGGAGGAUAUCCUCAAGAACAUGAGGAUCACCCAUGUAAUUAUAAGCCGAAAGGCAUGGAGAAGGCCCAUGUACCU |  |  | 66.4 | 16
25 | AAAAAGUGAGGAUAUACAUGAAAAAAAAAAAAAAAAAAAAAACAUGAGGAUCACCCAUGUAGAAGGCGCAAAAA | 55.1 | 45.7 |  | 
26 | GGUGCGUUUGUGAGGAUAUGCUGGUCCUUGGAUCAGCAGAAGGCACAUGAGGAUCACCCAUGUGGUGUCGGUCC | 416 | 37.6 |  | 
27 | CGAUAUACGACGGACGGAAACGUACAUGAGGAUCACCCAUGUAGAAGGCGAUCCGCAACGCGGAUUGAGGAUAUAUAGUAUACA | 20.7 | 14.6 |  | 
28 | CGUGCUAUGUAGAAGGCAGAUCUGAUUCAGAUCUGAGGAUAUACAUGAGGAUCACCCAUGUUAUGCACCAGCACGAGAGUGCAC |  | 11.5 |  | 

Row | Sequence | apparent Kd [1] [nM] | apparent Kd [2] [nM] | apparent Kd [3] [nM] | apparent Kd [4] [nM]
29 | AAGAGAAGAACUGAGGAUAUCAGGGAUGGUACAUGAGGAUCACCCAUGUUGGCAAGCGAAGAAACUGAGAAGGCAGAGAAGAAGAA |  |  | 80.3 | 48.1
30 | AGGUAACAUGAGGAUCACCCAUGUCAGGAUAUCAGUAAGAUGAGAAUAGAGUAGAGUAUGAGAAGGGACUAUAU | 43.6 | 32.3 |  | 
31 | AGCUACGUUUCGUAGCAGUGUCAUCGAGAAGGCCUUAUUACAUGAGGAUCACCCAUGUAUGCAUGGGAGGAUAUCGAUGAUACA |  |  | 13.9 | 5.25
32 | AACUUGCGCACAGGAUAUCCACGGAGCGGACGUGGAGAAGGGUGACAUGAGGAUCACCCAUGUACGUAAGUCUGGAUCACUUCC |  |  | 116 | 42.3
33 | UUACUUCAUGAGAAGGACAUGAGGAUCACCCAUGUAGGAUAUCGUGGGAGACUGGUAUUGAAUCUUCGGAUUCAAUACCAGUCU |  |  | 56.9 | 9.15
34 | ACGGUGGUCACAGGAUAUCCGGCCCGCGUGCCUGGAGAAGGGUGACUCAGAACCACAUGAGGAUCACCCAUGUGCCUUACCGUA |  |  | 52.6 | 23.9
35 | CGUGCGUAUGUGAGGAUAUGCUGGUCCUUGGAUCGGCAGAAGGCACAUGAGGAUCACCCAUGUGGUGUCGUUCC | 42.8 | 274 |  | 
36 | UAUUAAACAUAGGAUAUCGAAUAAAUCAUUUAACGAGAAGGAUGAACAUGAGGAUCACCCAUGUGGUAUCAUGG | 246 | 256 |  | 
37 | UGCCCUCUUAAGGAUAUAUUGGACGAGCGACCAAUAGAAGGUGGGACAUGAGGAUCACCCAUGUGCAGACAUCC | 23.2 | 22.7 |  | 
38 | GGAUAACAUGAGGAUCACCCAUGUACAUGGGUACAAGGAUAUGUAAAAUAAAACAAACAAACAGAAGGUGUAAAAA |  |  | 708 | 1450
39 | ACUAAUUAGUGAGGAUAUACAUAAUUUAUAACUGUAGAAGGCACAAACCUCAAUACAUGAGGAUCACCCAUGUGGUAUAUAAAU | 244 | 434 |  | 
40 | AAUUUACAUGAGGAUCACCCAUGUGAGGAUAUGAUACUAUGUACUUCGGUACAUAGUAUCAGAAGGCAUGUGGG | 27.2 | 21.4 |  | 
41 | AUAUCCGAAGCAGGAUAUCGACGAGGUGUCGAGGUAGAGCGUAUUCACAUGAGGAUCACCCAUGUCGAGAAGGGCUACAGGAUA | 56.5 | 15.9 |  | 
42 | GCGAAUUAGUGAGGAUAUACAUAAUUUAAAACUGUAGAAGGCACAAUCCUCAAGACAUGAGGAUCACCCAUGUGAUAUUAAGCU | 46 | 158 |  | 
43 | AAACGCCAACAUGAGGAUCACCCAUGUUCUAGUUUAGGGUCGCAGGAUAUGACUUCGAAGCUUAGUCAGAAGGGUGAGUCCACA |  |  | 13.7 | 11.2
44 | GUUGCGUUUGUGAGGAUAUGCUGUUCCUUGGUUCGGCAGAAGGCACAUGAGGAUCACCCAUGUGGUGUCGUUCC | 15.5 | 28.7 |  | 
45 | UUCAAGGAAGGAUAUCUCGGCCCGGACAUGAGGAUCACCCAUGUUGUUUUUAGAUUCGUGAGAGAAGGUCUUAUAU | 38.8 | 26.5 |  | 
46 | GAGUACUGAGGAUAUACAUGAGGAUCACCCAUGUGUUCCAGCUAGGAAACUAGCAAAAGUAGAAGGCAGUACUG | 19.5 | 156 |  | 
47 | GCCGUAAAUGUGAGGAUAUACCUAUGGAAACAUAGGUAGAAGGCACAUGAGGAUCACCCAUGUCCUUAAUCGGC | 447 | 406 |  | 
48 | CUAUCGAGGUAACUCGCUAUCACACCAGAAGGGACGGAGGCACAUGAGGAUCACCCAUGUCCUAGUCAGGAUAUGGGUGAGUAG |  |  | 17.6 | 5.07
49 | AGCAUGUGAGGAUAUGCGGACUCCGGUAAAUCUGGAGUCCAGUAGAAGGCACAUGAGGAUCACCCAUGUGAUAA | 98.3 | 83.2 |  | 
50 | CGGCUCUCAGGAUAUACCUCGGGUGGCCAACUGUUUCGUUUACAUGAGGAUCACCCAUGUAGAAGGGAGGGCAA | 49.7 | 27 |  | 
51 | GGUGAAUGAACAUGAGGAUCACCCAUGUCCAGGAAACUGAAUGAGGAUAUCCAUAGCAAAGCUAUGGAGAAGGCAUGGGUCACC |  |  | 562 | 241
52 | AACCAACAUGAGGAUCACCCAUGUUCUCAGACGUUUAGGUCACAGGAUAUUCGUGCUUGUGGGACGGAGAAGGGUGCCUCGCUG |  |  | 92.7 | 125
53 | CAGCCCUGAGGAUAUCCAUCCUUGUACAUGAGGAUCACCCAUGUUUCCCUCUGGGCUUUCGGAGAAGGCAGGUAUC | 61 | 61.7 |  | 
54 | UUGUUGUAUGUAGGAUAUGCAUAUUAUUAUUAUGCAGAAGGACAUGAGGAUCACCCAUGUAUGUUAUUAUUAUGUGUUAUGUGU | 44 | 71.5 |  | 
55 | UGACGGAGCUGAGGAUAUAUACAUGAGGAUCACCCAUGUAAGCUCCAGGAAACUGGAGCAAAUGUAUAGAAGGCAGCUCCGUCA | 30.3 | 48 |  | 
